# Data published in ChEMBL document CHEMBL4011626, “Structure-Based Optimization of Pyridoxal 5'-Phosphate-Dependent Transaminase Enzyme (BioA) Inhibitors that Target Biotin Biosynthesis in Mycobacterium tuberculosis” (J Med Chem, 2017).
# Experiments:
# [1] = system: Mycobacterium tuberculosis; assay: Inhibition of Bio-A underexpressed in Mycobacterium tuberculosis in presence of anhydrotetracycline after 9 days
# Method in brief: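 BioA-overexpressing or BioA-underexpressing Mtb strains were pregrown in Sauton's with 1 μM biotin, washed twice, and seeded at OD580 0.03 in biotin-free medium with 200 ng/mL anhydrotetracycline to set BioA expression. Compounds were tested at 0.2–50 μM final at 37 °C. OD580 was read after 9 days. MIC is the concentration giving 50% inhibition. Triplicate, two biological replicates.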
# [2] = system: Mycobacterium tuberculosis H37Rv; assay: Inhibition of Bio-A in wild type Mycobacterium tuberculosis H37Rv after 9 days
# Method in brief: (§1)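 Wild-type Mtb H37Rv was pregrown in Sauton's medium with 1 μM biotin to OD580 1.0–1.2, washed twice in biotin-free Sauton's, and seeded at OD580 0.03 without biotin. Compounds were tested at 0.2–50 μM final, with no-compound controls, at 37 °C. OD580 was read at 9 days. MIC is the concentration giving 50% inhibition. Triplicate, two biological replicates.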
# [3] = system: Mycobacterium tuberculosis H37Rv; assay: Inhibition of Bio-A in wild type Mycobacterium tuberculosis H37Rv in presence of biotin after 9 days
# Method in brief: as §1, with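 “with 1 μM biotin added.” for “without biotin.”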
# [4] = Inhibition of wild type Mycobacterium tuberculosis Bio-A using KAPA as substrate after 45 mins in presence of fluorescently labeled dethiobiotin tracer
# [5] = system: Mycobacterium tuberculosis; assay: Antibacterial activity against wild type Mycobacterium tuberculosis H37Rv after 14 days; format: functional; settings: 336 h
SMILES,MIC50 [1] [µM],MIC50 [2] [µM],further results
COc1cc(Cl)cc(C(=O)N2CCN(c3ccc(C(C)=O)cc3)CC2)c1,18.3,28.6,
CC(=O)c1ccc(N2CCN(C(=O)c3ccc(Cl)c(Cl)c3)CC2)cc1,1.9,10.2,
O=C1CCc2cc(N3CCN(C(=O)c4cccc(Cl)c4)CC3)ccc21,0.3,4.4,
COC(=O)c1ccc(N2CCN(C(=O)c3cccc(Cl)c3)CC2)cc1,> 50,> 50,
Cn1nnnc1-c1ccc(N2CCN(C(=O)c3cccc(Cl)c3)CC2)cc1,> 50,> 50,
CC(=O)c1ccc(-c2cn(Cc3cccc(Cl)c3)nn2)cc1,24.4,22,MIC50 [3]: > 50 µM
CC(=O)c1ccc(N2CCN(C(=O)c3cccc(Cl)c3)CC2)s1,1.1,9.9,
CCCCCC(=O)N1CCN(c2ccc(C(C)=O)cc2)CC1,10.6,8.7,
CCCC(=O)N1CCN(c2ccc(C(C)=O)cc2)CC1,> 50,> 50,
O=C1CCc2cc(N3CCN(C(=O)c4ccc5c(c4)OCO5)CC3)ccc21,0.3,1.7,
CN1Cc2cc(N3CCN(C(=O)c4cccc(Cl)c4)CC3)ccc2C1=O,1.2,15.2,
CC(=O)c1ccc(N2CCN(C(=O)c3cnn(C)c3)CC2)cc1,11.3,> 50,
CC(=O)c1ccc(N2CCC(C(=O)c3cccc(Cl)c3)CC2)cc1,6.8,4.1,
O=C(c1cccc(Cl)c1)N1CCN(c2ccc([N+](=O)[O-])cc2)CC1,4.7,15.4,
O=C(c1cccc(Cl)c1)N1CCN(c2ccc(-c3ccccn3)cc2)CC1,> 50,> 50,
Cc1noc(-c2ccc(N3CCN(C(=O)c4cccc(Cl)c4)CC3)cc2)n1,> 50,> 50,
CCC(=O)N1CCN(c2ccc(C(C)=O)cc2)CC1,> 50,> 50,
O=C(c1cccc(Cl)c1)N1CCN(c2ccc(-c3ccno3)cc2)CC1,0.4,6.7,

SMILES,MIC50 [1] [µM],MIC50 [2] [µM],further results
CC(=O)c1ccc(N2CCN(C(=O)c3cccc(Cl)c3)CC2)cc1,0.5,5.1,
COc1ccc(-c2ccc(N3CCN(C(=O)c4cccc(Cl)c4)CC3)cc2)nc1,24.4,22,MIC50 [3]: > 50 µM
N#Cc1ccc(N2CCN(C(=O)c3cccc(Cl)c3)CC2)cc1,44.8,18.5,
CC(=O)c1ccc(N2CCN(C(=O)c3cscn3)CC2)cc1,> 50,> 50,
CC(=O)c1ccc(N2CCN(C(=O)c3cc(Cl)cc(Cl)c3)CC2)cc1,> 50,> 50,
O=C(c1cccc(Cl)c1)N1CCN(c2ccc3c(c2)COC3)CC1,12.8,40.8,
CC(=O)c1cccc(N2CCN(C(=O)c3cccc(Cl)c3)CC2)c1,26.6,> 50,
CC(=O)c1ccc(N2CCN(C(=O)c3ccc4c(c3)OCO4)CC2)cc1,0.4,5.6,MIC90 [1]: 1.7 µM; IC50 [4]: 155 nM; MIC90 [2]: 23.4 µM; MIC90 [3]: > 50 µM; MIC [5]: 26 µM
CC(=O)c1ccc(N2CCC(C(=O)c3ccc4c(c3)OCO4)CC2)cc1,> 50,> 50,
CC(=O)c1ccc(N2CCN(C(=O)CC(C)C)CC2)cc1,> 50,> 50,
C/C(=N\O)c1ccc(N2CCN(C(=O)c3cccc(Cl)c3)CC2)cc1,15.1,20.4,
CC(=O)c1ccc(N2CCN(C(=O)c3ccc4c(c3)OCCCO4)CC2)cc1,21.1,> 50,
CC(=O)c1ccc(N2CCN(C(=O)c3cncc(Cl)c3)CC2)cc1,> 50,> 50,
CC(=O)c1ccc(N2CCN(C(=O)c3ccc4c(c3)OCCO4)CC2)cc1,10.4,> 50,
CC(=O)c1ccc(N2CCN(C(=O)c3cccnc3)CC2)cc1,14.6,> 50,
O=C1OCc2cc(N3CCN(C(=O)c4cccc(Cl)c4)CC3)ccc21,1.8,35,
CC(=O)c1ccc(-c2cn(Cc3cccc(Cl)c3)nn2)s1,> 50,> 50,
